From ChEMBL document CHEMBL1154767, “Reversal agent and linker variants of reversed chloroquines: activities against Plasmodium falciparum” (J Med Chem, 2010)

Legend:
Plasmodium falciparum [1] = test: Antimalarial activity against chloroquine-sensitive Plasmodium falciparum D6 after 72 hrs by fluorescence based method; assay type: functional, organism-based; conditions: D6, 72 h
How it was run: (§1)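 Asynchronous parasite cultures diluted with uninfected erythrocytes in RPMI-1640 plus 0.5% Albumax II to 0.2% parasitemia, 2% hematocrit. Drugs diluted from 10 mM DMSO stock, final 0 to 10^-4 M, triplicate wells. After 72 h under standard culture conditions, read by SYBR Green I fluorescence (ex 497, em 520 nm). IC50 from nonlinear regression of fluorescence vs log[drug].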

Plasmodium falciparum [2] = test: Antimalarial activity against chloroquine-resistant Plasmodium falciparum Dd2 after 72 hrs by fluorescence based method; assay type: functional, organism-based; conditions: Dd2, 72 h; how it was run: as §1
[3] = Therapeutic index, ratio of IC50 for C57B1/6J mice (Mus musculus) splenic lymphocyte to IC50 for chloroquine-sensitive Plasmodium falciparum D6; conditions: read-out: TI
[4] = Therapeutic index, ratio of IC50 for C57B1/6J mice (Mus musculus) splenic lymphocyte to IC50 for chloroquine-resistant Plasmodium falciparum Dd2; conditions: read-out: TI

| Compound | IC50 (Plasmodium falciparum [1]) | IC50 (Plasmodium falciparum [2]) | selectivity ratio [3] | selectivity ratio [4] |
| --- | --- | --- | --- | --- |
| CN(CCCNc1ccnc2cc(Cl)ccc12)CCCN1c2ccccc2CCc2ccccc21 | 3 nM | 5 nM |  |  |
| O=C(CNCCNc1ccnc2cc(Cl)ccc12)N(Cc1ccccc1)Cc1ccccc1 | 14 nM | 16 nM |  |  |
| Clc1ccc2c(NCCNCCCN(Cc3ccccc3)Cc3ccccc3)ccnc2c1 | 7 nM | 16 nM |  |  |
| O=C(CNCCNc1ccnc2cc(Cl)ccc12)N(c1ccccc1)c1ccccc1 | 5 nM | 13 nM | 12000 | 4800 |
| O=C(CN(CCNc1ccnc2cc(Cl)ccc12)CC(=O)N(c1ccccc1)c1ccccc1)N(c1ccccc1)c1ccccc1 | 30 nM | 52 nM |  |  |
| Clc1ccc2c(NCCCNCCCCN(Cc3ccccc3)Cc3ccccc3)ccnc2c1 | 8 nM | 11 nM |  |  |
| Clc1ccc2c(NCCN(CCN(Cc3ccccc3)Cc3ccccc3)CCN(Cc3ccccc3)Cc3ccccc3)ccnc2c1 | 2 nM | 5 nM |  |  |
| O=C(CN1CCN(c2ccnc3cc(Cl)ccc23)CC1)N(c1ccccc1)c1ccccc1 | 49 nM | 101 nM |  |  |
| Clc1ccc2c(NCCCNCCCN(Cc3ccccc3)Cc3ccccc3)ccnc2c1 | 23 nM | 34 nM |  |  |
| Clc1ccc2c(NCCCNCCN(c3ccccc3)c3ccccc3)ccnc2c1 | 26 nM | 27 nM |  |  |
| Clc1ccc2c(NCCCNCCN(Cc3ccccc3)Cc3ccccc3)ccnc2c1 | 2 nM | 6 nM |  |  |
| Clc1ccc2c(NCCNCCN(Cc3ccccc3)Cc3ccccc3)ccnc2c1 | 10 nM | 16 nM |  |  |
| Clc1ccc2c(N3CCN(CCN(Cc4ccccc4)Cc4ccccc4)CC3)ccnc2c1 | 52 nM | 115 nM |  |  |
